The values that follow come from ChEMBL document CHEMBL3400028, “Evaluation of Aconitum diterpenoid alkaloids as antiproliferative agents” (2015).

Common to all, as to format: functional
The test system of one test is DU-145. Put plainly: Antiproliferative activity against human DU145 cells by sulforhodamine B assay. The method in brief:
(§1)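 Cells in RPMI 1640 (25 mM HEPES, 2 mM L-glutamine, 10% heat-inactivated FBS, antibiotics) at 37 °C, 5% CO2. Seeded at 3–5 × 10³/well with graded concentrations, paclitaxel as assay control, for 72 h. TCA-fixed, stained with 0.04% SRB, dye dissolved in 10 mM Tris, A515 read. GI50 is the concentration halving absorbance versus untreated cells; three or more experiments.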

The nature of test [1]: Antiproliferative activity against multidrug-resistant P-gp expressing human KBVIN cells by sulforhodamine B assay. The method in brief: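 Vincristine-resistant KB subline kept in 100 nM vincristine, then grown 7–10 days without it before testing. RPMI 1640 with 10% FBS, 37 °C, 5% CO2. 3–5 × 10³ cells/well exposed 72 h to a concentration series, paclitaxel as assay control. SRB staining after TCA fixation, A515 read. GI50 is the 50% absorbance reduction versus untreated cells; three or more experiments.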

Another test has as its system KB. Kind of test: Antiproliferative activity against human KB cells by sulforhodamine B assay. The method in brief: as §1
A short description of test [2]: Selectivity ratio of GI50 for human KB cells to GI50 for multidrug-resistant P-gp expressing human KBVIN cells. The method in brief:
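Ratio of GI50 in parental KB to GI50 in P-gp-overexpressing KB-VIN. […] KB-VIN cells were grown 7–10 days without vincristine before the assay.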

For the next test, the system named is A549. Put plainly: Antiproliferative activity against human A549 cells by sulforhodamine B assay. The method in brief: as §1

With `C=C1[C@@H](O)[C@]23C[C@@H]1[C@@H](OC(=O)c1ccccc1)C[C@H]2[C@@]12C4C3C[C@@H]1[C@@](C)(CC[C@H]2O)CN4CC`, the 50% growth inhibitory concentration (GI50) (in the test on DU-145; in test [1]; in the test with KB; in the test with A549) was > 20 µM each time. The RatioGI50 in test [2] is recorded as >20.
For `C=C1[C@@H](O)[C@]23C[C@@H]1[C@@H](OC(=O)c1ccc(OC)cc1)C[C@H]2[C@@]12C4C3C[C@@H]1[C@@](C)(CC[C@H]2O)CN4CC`, the GI50 (with DU-145; in test [1]; in the test on KB; in the test on A549) was > 20 µM throughout. The RatioGI50 in test [2] is listed as >20.
As to `C=C1[C@H]2C[C@@]3([C@@H]1OC(C)=O)[C@@H](C[C@@H]2O)[C@@]12C4[C@@H]3C[C@@H]1[C@@](C)(CC[C@@H]2O)CN4CC`, the 50% growth inhibitory concentration (GI50) (with DU-145; in test [1]; in the test on KB; in the test with A549) was > 20 µM throughout. In test [2], the RatioGI50 is on record as >20.
As for `C=C1[C@H]2C[C@@]3([C@@H]1OC(C)=O)[C@@H](C[C@@H]2O)[C@@]12C4[C@@H]3C[C@@H]1[C@@](C)(CC[C@@H]2O)C[N+]4([O-])CC` (stereo not given in full), the GI50 (in the test with DU-145; in test [1]; with KB; in the test on A549) was > 20 µM throughout. For the same molecule, in test [2], the RatioGI50 is on record as >20.
For the molecule `C=C1[C@H]2C[C@@]3([C@@H]1OC(C)=O)[C@@H](C[C@@H]2OC(C)=O)[C@@]12C4[C@@H]3C[C@@H]1[C@@](C)(CC[C@@H]2O)CN4CC`, the 50% growth inhibitory concentration (GI50) (in the test on DU-145; in test [1]; with KB; in the test on A549) was > 20 µM in each case. Besides, the RatioGI50 in test [2] is listed as >20.
Consider `C=C1[C@H]2C[C@@]3([C@@H]1O)[C@@H](C[C@@H]2O)[C@@]12C4[C@@H]3C[C@@H]1[C@@](C)(CC[C@@H]2OC(C)=O)CN4CC`, for which the GI50 (in the test with DU-145; in test [1]; in the test with KB; in the test with A549) was > 20 µM each time. Besides, in test [2], the RatioGI50 was >20.
Regarding `C=C1[C@H]2C[C@@]3([C@@H]1OC(C)=O)[C@@H](C[C@@H]2OC(=O)c1ccccc1)[C@@]12C4[C@@H]3C[C@@H]1[C@@](C)(CC[C@@H]2O)CN4CC`, the GI50 (with DU-145; in test [1]; with KB; in the test with A549) was > 20 µM throughout. Moreover, the RatioGI50 in test [2] is recorded as >20.
`C=C1[C@H]2C[C@@]3([C@@H]1OC(=O)c1ccccc1)[C@@H](C[C@@H]2OC(=O)c1ccccc1)[C@@]12C4[C@@H]3C[C@@H]1[C@@](C)(CC[C@@H]2OC(=O)c1ccccc1)CN4CC`: the GI50 (in the test with DU-145; in test [1]; in the test with KB; in the test on A549) was > 20 µM each time. For the same molecule, the RatioGI50 in test [2] is reported as >20.
With `C=C1[C@H]2C[C@@]3([C@@H]1OC(=O)c1ccccc1)[C@@H](C[C@@H]2OC(=O)c1ccccc1)[C@@]12C4[C@@H]3C[C@@H]1[C@@](C)(CC[C@@H]2O)CN4CC`, the GI50 (in the test with DU-145; in test [1]; with KB; in the test on A549) was > 20 µM throughout. In addition, the RatioGI50 in test [2] is recorded as >20.
In the case of `C=C1[C@H]2C[C@@]3(C4C[C@@H]5C6(C)CCC7O[C@H]6N(CC)C4C75[C@@H]3C[C@@H]2O)[C@@H]1O`, the GI50 (with DU-145; in test [1]; in the test on KB; in the test on A549) was > 20 µM in each case. In addition, in test [2], the RatioGI50 was >20.
`C=C1[C@H]2C[C@@]3(C4C[C@@H]5C6(C)CCC7O[C@H]6N(CC)C4C75[C@@H]3C[C@@H]2OC(C)=O)[C@@H]1OC(C)=O`: the GI50 (in the test with DU-145; in test [1]; with KB; in the test on A549) was > 20 µM in each case. The RatioGI50 in test [2] was >20.
For the molecule `C=C1[C@H]2C[C@@H]3C4N5C[C@]6(C)CCC[C@@]47[C@@H]6[C@@H]5C[C@]3([C@@H]1OC(C)=O)[C@H]7[C@H]2O`, the concentration for 50% growth inhibition (GI50) (in the test on DU-145; in test [1]; with KB; in the test with A549) was > 20 µM throughout. Besides, the RatioGI50 in test [2] is >20.
`C=C1[C@H]2C[C@@H]3C4N5C[C@]6(C)CCC[C@@]47[C@@H]6[C@@H]5C[C@]3([C@@H]1OC(C)=O)[C@H]7[C@H]2OC(C)=O`: the GI50 (with DU-145; in test [1]; with KB; in the test on A549) was > 20 µM throughout. The RatioGI50 in test [2] is listed as >20.
`C=C1[C@H]2C[C@@H]3C4N5C[C@]6(C)CCC[C@@]47[C@@H]6[C@@H]5C[C@]3([C@@H]1O)[C@H]7[C@H]2OC(=O)c1ccccc1`: the 50% growth inhibitory concentration (GI50) (in the test on DU-145; in test [1]; in the test on KB; in the test with A549) was > 20 µM in each case. Further, in test [2], the RatioGI50 is listed as >20.
On to `C=C1[C@H]2C[C@@H]3C4N5C[C@]6(C)CCC[C@@]47[C@@H]6[C@@H]5C[C@]3([C@@H]1OC(=O)c1ccccc1)[C@H]7[C@H]2O`, for which the concentration for 50% growth inhibition (GI50) (in the test on DU-145; in test [1]; in the test with KB; in the test with A549) was > 20 µM each time. In addition, the RatioGI50 in test [2] is reported as >20.
As to `C=C1[C@H]2C[C@@H]3C4N5C[C@]6(C)CCC[C@@]47[C@@H]6[C@@H]5C[C@]3([C@@H]1OC(=O)c1ccccc1)[C@H]7[C@H]2OC(=O)c1ccccc1`, the concentration for 50% growth inhibition (GI50) was determined as 9.3 µM with DU-145, 7.5 µM in test [1], 6 µM with KB and 8.4 µM with A549. Also, the RatioGI50 in test [2] is listed as 0.8.
For `C=C1[C@H]2C[C@@H]3C4N5C[C@]6(C)CCC[C@@]47[C@@H]6[C@@H]5C[C@]3([C@@H]1O)[C@H]7[C@H]2OC(=O)c1ccc(OC)cc1`, in that order: > 20 µM, > 20 µM, > 20 µM, > 20 µM and >20.
Turning to `C=C1[C@H]2C[C@@H]3C4N5C[C@]6(C)CCC[C@@]47[C@@H]6[C@@H]5C[C@]3([C@@H]1OC(=O)c1ccc(OC)cc1)[C@H]7[C@H]2OC(=O)c1ccc(OC)cc1`, the 50% growth inhibitory concentration (GI50) is 7.1 µM in the test on DU-145, 5.2 µM in test [1], 5.3 µM with KB and 6.7 µM in the test with A549. The RatioGI50 in test [2] is on record as 1.
In the case of `C=C1[C@H]2C[C@@H]3C4N5C[C@]6(C)CCC[C@@]47[C@@H]6[C@@H]5C[C@]3([C@@H]1O)[C@H]7[C@H]2OC(=O)c1ccc([N+](=O)[O-])cc1`, the GI50 (in the test on DU-145; in test [1]; with KB; in the test on A549) was 10 µM in each case. Also, the RatioGI50 in test [2] is 10.
In the case of `C=C1[C@H]2C[C@@H]3C4N5C[C@]6(C)CCC[C@@]47[C@@H]6[C@@H]5C[C@]3([C@@H]1OC(=O)c1ccc([N+](=O)[O-])cc1)[C@H]7[C@H]2O`, the concentration for 50% growth inhibition (GI50) (in the test on DU-145; in test [1]; in the test on KB; in the test on A549) was > 20 µM in each case. Besides, the RatioGI50 in test [2] is reported as >20.
Regarding `C=C1[C@H]2C[C@@H]3C4N5C[C@]6(C)CCC[C@@]47[C@@H]6[C@@H]5C[C@]3([C@@H]1OC(=O)c1ccc([N+](=O)[O-])cc1)[C@H]7[C@H]2OC(=O)c1ccc([N+](=O)[O-])cc1`, the concentration for 50% growth inhibition (GI50) was determined as 1 µM in the test on DU-145, 5.5 µM in test [1], 5.3 µM in the test on KB and 6.9 µM with A549. For the same molecule, the RatioGI50 in test [2] is recorded as 0.96.
As for `C=C1[C@H]2C[C@@H]3C4N5C[C@]6(C)CCC[C@@]47[C@@H]6[C@@H]5C[C@]3([C@@H]1O)[C@H]7[C@H]2OC(=O)c1ccccc1C(F)(F)F`, the concentration for 50% growth inhibition (GI50) (in the test with DU-145; in test [1]; in the test with KB; in the test with A549) was > 20 µM each time. For the same molecule, the RatioGI50 in test [2] was >20.
Turning to `C=C1[C@H]2C[C@@H]3C4N5C[C@]6(C)CCC[C@@]47[C@@H]6[C@@H]5C[C@]3([C@@H]1O)[C@H]7[C@H]2OC(=O)c1cccc(C(F)(F)F)c1`, the 50% growth inhibitory concentration (GI50) (in the test on DU-145; in test [1]; in the test on KB; with A549) was > 20 µM throughout. Further, the RatioGI50 in test [2] was >20.
On to `C=C1[C@@H](O)[C@]23C[C@@H]1[C@@H](OC(=O)c1ccc(OC)c(OC)c1)C[C@H]2[C@@]12C4C3C[C@@H]1[C@@](C)(CC[C@H]2O)CN4CC`, for which the GI50 (with DU-145; in test [1]; with KB; in the test on A549) was > 20 µM each time. For the same molecule, the RatioGI50 in test [2] is >20.
As for `C=C1[C@@H](OC(C)=O)[C@]23C[C@@H]1[C@@H](OC(C)=O)C[C@H]2[C@@]12C4C3C[C@@H]1[C@@](C)(CC[C@H]2OC(C)=O)CN4CC`, the GI50 (with DU-145; in test [1]; in the test on KB; with A549) was > 20 µM each time. The RatioGI50 in test [2] is given as >20.
